Consider ten compounds from ChEMBL document CHEMBL1122938, “Ribavirin, tiazofurin, and selenazofurin: mononucleotides and nicotinamide adenine dinucleotide analogues. Synthesis, structure, and interactions with IMP dehydrogenase” (J Med Chem, 1985).

A short description of data set [1]: Inhibitory activity against Inosine-5'-monophosphate dehydrogenase using NAD as viable substrate; Inactive.
Data set [2] can be described thus: Cytotoxicity against P388 cells in culture. It is filed as cell-based. Conditions: mouse, read-out: ID50 (the source's name); call rule not given here. The essentials: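 P388 cells in log-phase growth exposed in culture to each monophosphate or dinucleotide.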
A short description of data set [3]: Inhibitory activity against Inosine-5'-monophosphate dehydrogenase using IMP as viable substrate; Inactive.
A short description of data set [4]: Noncompetitive Inhibitory activity against Inosine-5'-monophosphate dehydrogenase using IMP as viable substrate.
A short description of data set [5]: Noncompetitive inhibitory activity against Inosine-5'-monophosphate dehydrogenase using NAD as viable substrate.
A short description of data set [6]: Noncompetitive inhibitory activity against Inosine-5'-monophosphate dehydrogenase using NAD as viable substrate.
Data set [7] can be described thus: Uncompetitive Inhibitory activity against Inosine-5'-monophosphate dehydrogenase using IMP as viable substrate.
The nature of data set [8]: Uncompetitive (mixed) inhibitory activity against Inosine-5'-monophosphate dehydrogenase using NAD as viable substrate.
Data set [9] is described as follows: Inhibitory activity against Inosine-5'-monophosphate dehydrogenase using IMP as viable substrate; Inactive.
Data set [10] can be described thus: Inhibitory activity against Inosine-5'-monophosphate dehydrogenase using NAD as viable substrate; Inactive.
Data set [11] in a line: Competitive Inhibitory activity against Inosine-5'-monophosphate dehydrogenase using IMP as viable substrate.

As for `NC(=O)c1ncn([C@@H]2O[C@H](COP(=O)(O)O)[C@@H](O)[C@H]2O)c1N`, the Ki entry in data set [1] and in [3] was “Not Active” throughout. Besides, in data set [2], the CC50 is above 220 µM.
For the compound `NC(=O)c1c[se]c([C@@H]2O[C@H](COP(=O)(O)O)[C@@H](O)[C@H]2O)n1`, the inhibition constant (Ki) turned out to be 170 µM in data set [4] and 470 µM in [5]. Besides, the CC50 in data set [2] was 1.4 µM.
Consider `NC(=O)c1csc([C@@H]2O[C@H](COP(=O)(O)O)[C@@H](O)[C@H]2O)n1`, for which the Ki in data set [4] stood at 265 µM; in data set [5], 405 µM. For the same compound, the CC50 in data set [2] worked out at 10 µM.
With `NC(=O)c1c[se]c(C2O[C@@H](COP(=O)(O)OP(=O)(O)OC[C@H]3OC(n4cnc5c(N)ncnc54)[C@H](O)[C@@H]3O)[C@H](O)[C@@H]2O)n1` (stereo not given in full), the Ki in [6] amounted to 0.04 µM; in [7], 0.05 µM. Besides, the CC50 in [2] turned out to be 9.8 µM.
In the case of `NC(=O)c1c[se]c([C@H]2O[C@@H](COP(=O)(O)OP(=O)(O)OC[C@H]3O[C@@H](c4nc(C(N)=O)c[se]4)[C@H](O)[C@@H]3O)[C@H](O)[C@@H]2O)n1`, the Ki amounted to 240 µM in data set [8] and 190 µM in [7]. Also, the CC50 in [2] came to 0.6 µM.
Take `NC(=O)c1ncn(C2O[C@H](COP(=O)(O)OP(=O)(O)OC[C@H]3OC(n4cnc5c(N)ncnc54)[C@H](O)[C@@H]3O)[C@H](O)[C@@H]2O)n1` (stereo not given in full): the Ki came to 148 µM in data set [4] and 235 µM in data set [6]. Further, the CC50 in [2] stood at 40 µM.
On to `NC(=O)c1csc([C@H]2O[C@@H](COP(=O)(O)OP(=O)(O)OC[C@H]3O[C@@H](n4cnc5c(N)ncnc54)[C@H](O)[C@@H]3O)[C@H](O)[C@@H]2O)n1`, for which the Ki turned out to be 0.24 µM in data set [6] and 0.13 µM in [7]. Moreover, the CC50 in [2] came to 7.5 µM.
Turning to `NC(=O)c1csc([C@H]2O[C@@H](COP(=O)(O)OP(=O)(O)OC[C@H]3O[C@@H](c4nc(C(N)=O)cs4)[C@H](O)[C@@H]3O)[C@H](O)[C@@H]2O)n1`, the Ki in data set [8] amounted to 370 µM; in data set [7], 140 µM. The CC50 in data set [2] was determined as 4.6 µM.
With `NC(=O)c1ncn(C2O[C@H](COP(=O)(O)OP(=O)(O)OC[C@H]3OC(n4cnc5c(N)ncnc54)[C@H](O)[C@@H]3O)[C@H](O)[C@@H]2O)c1N` (stereo not given in full), the Ki entry in data set [9] and in [10] was “Not Active” throughout. In addition, the CC50 in [2] stood at 78 µM.
As to `NC(=O)c1ncn([C@@H]2O[C@H](COP(=O)(O)O)[C@@H](O)[C@H]2O)n1` [RIBAVIRIN MONOPHOSPHATE], the Ki is 4.18 µM in data set [11] and 2.24 µM in data set [6]. Also, the CC50 in [2] was determined as 65 µM.

Usually Ki stands for a dissociation constant, usually derived from enzyme kinetics or from competition with a known ligand.
